Laboratory results taken from ChEMBL document CHEMBL3856258, “Phosphonate-based irreversible inhibitors of human γ-glutamyl transpeptidase (GGT). GGsTop is a non-toxic and highly selective inhibitor with critical electrostatic interaction with an active-site residue Lys562 for enhanced inhibitory activity” (Bioorg Med Chem, 2016).
The source made the active and inactive calls. The rule behind the calls is not given here.

Columns and labels:
[1] = Cytotoxicity against CHL cells assessed as growth rate at 84.5 ug/ml after 24 hrs in absence of S9 fraction by MTT assay relative to control; format: toxicity, cell-based, Cricetulus griseus; settings: chinese hamster, read-out: Activity
[2] = Cytotoxicity against CHL cells assessed as growth rate at 2.16 ug/ml preincubated for 6 hrs followed by 18 hrs incubation in fresh medium in presence of S9 fraction by MTT assay relative to control; format: toxicity, cell-based, Cricetulus griseus; settings: chinese hamster, read-out: Activity
Rattus norvegicus = species on record: Rattus norvegicus; assay: Cytotoxicity against Wistar rat BSC assessed as reduction in cell viability up to 1 mM after 24 hrs by neutral red method; format: toxicity
Salmonella typhimurium [3] = assay: Genotoxicity in Salmonella typhimurium TA1537 assessed as number of revertant colonies per plate at 1667 ug/plate after 20 mins in presence of S9 fraction by Ames test (reference value: 15); format: toxicity, organism-based; settings: salmonella enterica subsp. enterica serovar typhimurium
Escherichia coli [4] = assay: Genotoxicity in Escherichia coli WP2uvrA assessed as number of revertant colonies per plate at 61.7 ug/plate after 20 mins in absence of S9 fraction by Ames test (reference value: 24); format: toxicity; settings: s9, 20 min
[5] = Cytotoxicity against CHL cells assessed as chromatid gap at 3300 ug/ml preincubated for 6 hrs followed by 18 hrs incubation in fresh medium in presence of S9 fraction by Giemsa-staining-based microscopic analysis; format: toxicity, cell-based, Cricetulus griseus; settings: chinese hamster
Homo sapiens = species on record: Homo sapiens; assay: Irreversible inhibition of human GGT using gamma-Glu-AMC as substrate assessed as association rate constant by […] analysis
How it was run: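 The enzyme source was a commercial human GGT preparation carrying bovine serum albumin as stabilizer (GGT <1% of protein). Hydrolytic activity was followed with γ-Glu-AMC as substrate. Irreversible inactivation was expressed as kon, the second-order rate constant for the inhibitor–enzyme reaction.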

[6] = Cytotoxicity against CHL cells assessed as chromatid gap at 825 ug/ml after 24 hrs by Giemsa-staining-based microscopic analysis; format: toxicity, cell-based, Cricetulus griseus; settings: chinese hamster
Salmonella typhimurium [7] = assay: Genotoxicity in Salmonella typhimurium TA1537 assessed as number of revertant colonies per plate at 556 ug/plate after 20 mins in presence of S9 fraction by Ames test (reference value: 15); format: toxicity, organism-based; settings: salmonella enterica subsp. enterica serovar typhimurium
[8] = Cytotoxicity against CHL cells assessed as growth rate at 33.8 ug/ml after 24 hrs in absence of S9 fraction by MTT assay relative to control; format: toxicity, cell-based, Cricetulus griseus; settings: chinese hamster, read-out: Activity
[9] = Cytotoxicity against CHL cells assessed as chromatid gap at 1650 ug/ml preincubated for 6 hrs followed by 18 hrs incubation in fresh medium in absence of S9 fraction by Giemsa-staining-based microscopic analysis; format: toxicity, cell-based, Cricetulus griseus; settings: chinese hamster
Salmonella typhimurium [10] = assay: Genotoxicity in Salmonella typhimurium TA98 assessed as number of revertant colonies per plate at 556 ug/plate after 20 mins in absence of S9 fraction by Ames test (reference value: 21); format: toxicity, organism-based; settings: salmonella enterica subsp. enterica serovar typhimurium
Salmonella typhimurium [11] = assay: Genotoxicity in Salmonella typhimurium TA100 assessed as number of revertant colonies per plate at 5000 ug/plate after 20 mins in absence of S9 fraction by Ames test (reference value: 123); format: toxicity, organism-based; settings: salmonella enterica subsp. enterica serovar typhimurium
Escherichia coli [12] = assay: Genotoxicity in Escherichia coli WP2uvrA assessed as number of revertant colonies per plate at 1667 ug/plate after 20 mins in presence of S9 fraction by Ames test (reference value: 26); format: toxicity; settings: s9, 20 min
[13] = Cytotoxicity against CHL cells assessed as structural aberrations at 3300 ug/ml after 24 hrs by Giemsa-staining-based microscopic analysis; format: toxicity, cell-based, Cricetulus griseus; settings: chinese hamster
Salmonella typhimurium [14] = assay: Genotoxicity in Salmonella typhimurium TA1537 assessed as number of revertant colonies per plate at 1667 ug/plate after 20 mins in absence of S9 fraction by Ames test (reference value: 9); format: toxicity, organism-based; settings: salmonella enterica subsp. enterica serovar typhimurium
Salmonella typhimurium [15] = assay: Genotoxicity in Salmonella typhimurium TA1535 assessed as number of revertant colonies per plate at 556 ug/plate after 20 mins in presence of S9 fraction by Ames test (reference value: 13); format: toxicity, organism-based; settings: salmonella enterica subsp. enterica serovar typhimurium
[16] = Cytotoxicity against CHL cells assessed as growth rate at 528 ug/ml preincubated for 6 hrs followed by 18 hrs incubation in fresh medium in absence of S9 fraction by MTT assay relative to control; format: toxicity, cell-based, Cricetulus griseus; settings: chinese hamster, read-out: Activity
[17] = Cytotoxicity against CHL cells assessed as growth rate at 84.5 ug/ml preincubated for 6 hrs followed by 18 hrs incubation in fresh medium in absence of S9 fraction by MTT assay relative to control; format: toxicity, cell-based, Cricetulus griseus; settings: chinese hamster, read-out: Activity
Salmonella typhimurium [18] = assay: Genotoxicity in Salmonella typhimurium TA98 assessed as number of revertant colonies per plate at 5000 ug/plate after 20 mins in presence of S9 fraction by Ames test (reference value: 26); format: toxicity, organism-based; settings: salmonella enterica subsp. enterica serovar typhimurium
[19] = test system: Gamma-glutamyltranspeptidase 1 (Homo sapiens); assay: Inhibition of human wild-type N-terminal truncated GGT expressed in baculovirus infected High Five cells at 1 mM using gamma-Glu-PNA as substrate after 1 min by spectrophotometric method; settings: BTI-TN-5B1-4
[20] = Cytotoxicity against CHL cells assessed as growth rate at 528 ug/ml preincubated for 6 hrs followed by 18 hrs incubation in fresh medium in presence of S9 fraction by MTT assay relative to control; format: toxicity, cell-based, Cricetulus griseus; settings: chinese hamster, read-out: Activity
Escherichia coli [21] = assay: Genotoxicity in Escherichia coli WP2uvrA assessed as number of revertant colonies per plate at 556 ug/plate after 20 mins in absence of S9 fraction by Ames test (reference value: 24); format: toxicity; settings: s9, 20 min
[22] = Cytotoxicity against CHL cells assessed as chromatid gap at 825 ug/ml preincubated for 6 hrs followed by 18 hrs incubation in fresh medium in absence of S9 fraction by Giemsa-staining-based microscopic analysis; format: toxicity, cell-based, Cricetulus griseus; settings: chinese hamster
[23] = Cytotoxicity against CHL cells assessed as number of cells with numerical aberrations at 825 ug/ml preincubated for 6 hrs followed by 18 hrs incubation in fresh medium in presence of S9 fraction by Giemsa-staining-based microscopic analysis relative to control; format: toxicity, cell-based, Cricetulus griseus; settings: chinese hamster
Salmonella typhimurium [24] = assay: Genotoxicity in Salmonella typhimurium TA100 assessed as number of revertant colonies per plate at 185 ug/plate after 20 mins in absence of S9 fraction by Ames test (reference value: 123); format: toxicity, organism-based; settings: salmonella enterica subsp. enterica serovar typhimurium
[25] = Cytotoxicity against CHL cells assessed as chromatid gap at 1650 ug/ml after 24 hrs by Giemsa-staining-based microscopic analysis; format: toxicity, cell-based, Cricetulus griseus; settings: chinese hamster
Salmonella typhimurium [26] = assay: Genotoxicity in Salmonella typhimurium TA100 assessed as number of revertant colonies per plate at 61.7 ug/plate after 20 mins in presence of S9 fraction by Ames test (reference value: 142); format: toxicity, organism-based; settings: salmonella enterica subsp. enterica serovar typhimurium
Salmonella typhimurium [27] = assay: Genotoxicity in Salmonella typhimurium TA1535 assessed as number of revertant colonies per plate at 185 ug/plate after 20 mins in absence of S9 fraction by Ames test (reference value: 15); format: toxicity, organism-based; settings: salmonella enterica subsp. enterica serovar typhimurium
Salmonella typhimurium [28] = assay: Genotoxicity in Salmonella typhimurium TA1535 assessed as number of revertant colonies per plate at 1667 ug/plate after 20 mins in absence of S9 fraction by Ames test (reference value: 15); format: toxicity, organism-based; settings: salmonella enterica subsp. enterica serovar typhimurium
Salmonella typhimurium [29] = assay: Genotoxicity in Salmonella typhimurium TA1537 assessed as number of revertant colonies per plate at 185 ug/plate after 20 mins in presence of S9 fraction by Ames test (reference value: 15); format: toxicity, organism-based; settings: salmonella enterica subsp. enterica serovar typhimurium
[30] = Cytotoxicity against CHL cells assessed as chromatid gap at 1650 ug/ml preincubated for 6 hrs followed by 18 hrs incubation in fresh medium in presence of S9 fraction by Giemsa-staining-based microscopic analysis; format: toxicity, cell-based, Cricetulus griseus; settings: chinese hamster
[31] = Cytotoxicity against CHL cells assessed as structural aberrations at 1650 ug/ml after 24 hrs by Giemsa-staining-based microscopic analysis; format: toxicity, cell-based, Cricetulus griseus; settings: chinese hamster

With `COP(=O)(CCC(N)C(=O)O)Oc1cccc(CC(=O)O)c1` (stereo not drawn) as the molecule, how does the viability at 24 h, 84.5 ug/ml [1] read?
The viability at 24 h, 84.5 ug/ml was 101%.

What about the viability at 18 h, 2.16 ug/ml [2] of the same molecule?
The viability at 18 h, 2.16 ug/ml was 101%.

And the Activity (Rattus norvegicus)?
The Activity was “Non-Toxic”.

And the Activity (Salmonella typhimurium [3])?
Its Activity is 18.

What about the Activity (Escherichia coli [4]) of the same molecule?
The Activity was 26.

What about the Activity [5] of the same molecule?
The Activity was 0%.

And the K (Homo sapiens)?
Its K is 51 M⁻¹ s⁻¹.

What about the Activity [6] of the same molecule?
The Activity was 0%.

And the Activity (Salmonella typhimurium [7])?
The Activity was 16.

What about the viability at 24 h, 33.8 ug/ml [8] of the same molecule?
The viability at 24 h, 33.8 ug/ml was 105%.

What about the Activity [9] of the same molecule?
Its Activity is 0%.

What about the Activity (Salmonella typhimurium [10]) of the same molecule?
Its Activity is 29.

What about the Activity (Salmonella typhimurium [11]) of the same molecule?
Its Activity is 123.

What about the Activity (Escherichia coli [12]) of the same molecule?
The Activity was 23.

What about the Activity [13] of the same molecule?
The Activity was 1%.

And the Activity (Salmonella typhimurium [14])?
The Activity was 10.

What about the Activity (Salmonella typhimurium [15]) of the same molecule?
Its Activity is 12.

What about the viability at 18 h, 528 ug/ml [16] of the same molecule?
Its viability at 18 h, 528 ug/ml is 101%.

And the viability at 18 h, 84.5 ug/ml [17]?
The viability at 18 h, 84.5 ug/ml was 102%.

What about the Activity (Salmonella typhimurium [18]) of the same molecule?
The Activity was 27.

What about the inhibition [19] of the same molecule?
The inhibition was “Active”.

And the viability at 18 h, 528 ug/ml [20]?
Its viability at 18 h, 528 ug/ml is 95.2%.

And the Activity (Escherichia coli [21])?
Its Activity is 25.

What about the Activity [22] of the same molecule?
The Activity was 1%.

And the Activity [23]?
Its Activity is 1%.

And the Activity (Salmonella typhimurium [24])?
The Activity was 128.

What about the Activity [25] of the same molecule?
Its Activity is 1%.

And the Activity (Salmonella typhimurium [26])?
Its Activity is 133.

What about the Activity (Salmonella typhimurium [27]) of the same molecule?
Its Activity is 12.

And the Activity (Salmonella typhimurium [28])?
Its Activity is 11.

What about the Activity (Salmonella typhimurium [29]) of the same molecule?
Its Activity is 12.

And the Activity [30]?
The Activity was 1%.

What about the Activity [31] of the same molecule?
Its Activity is 1%.
